Data on one molecule can be found in PMC3580954 (Biopolymers, 2013).

Positions count from the first letter of the chain named. Residues, ends and D or L forms follow the SMILES beside them.

Assay type in all cases: cell-based
Common to all, as to settings: SD

The target of one experiment is T1, wt hPrRP receptor (Homo sapiens, UniProt P49683).
T1 sequence (P49683 1-370): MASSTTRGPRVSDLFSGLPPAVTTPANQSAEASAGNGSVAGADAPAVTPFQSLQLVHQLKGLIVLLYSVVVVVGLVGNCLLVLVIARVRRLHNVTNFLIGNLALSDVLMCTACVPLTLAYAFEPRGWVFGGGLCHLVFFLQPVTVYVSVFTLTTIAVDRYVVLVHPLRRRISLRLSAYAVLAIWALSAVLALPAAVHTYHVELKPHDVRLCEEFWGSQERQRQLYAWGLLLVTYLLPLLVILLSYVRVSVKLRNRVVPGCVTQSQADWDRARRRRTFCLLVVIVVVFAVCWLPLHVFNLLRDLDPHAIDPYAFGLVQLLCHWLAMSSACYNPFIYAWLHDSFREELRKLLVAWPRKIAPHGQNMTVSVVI
As to the kind of experiment: Signal transduction. The gist of the method: (§1)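 COS-7 cells were transiently transfected with 0.4 µg plasmid of human PrRP receptor or its site-directed mutant, C-terminally fused to EYFP. One day after transfection and 16 h before stimulation, cells were labelled with 2 µCi/mL [³H]myo-inositol. They were then stimulated with increasing peptide concentrations for 1 h at 37°C in DMEM with 10 mM LiCl, and lysed in 0.1 M NaOH. IP was separated by anion exchange and counted by scintillation. EC50 came from concentration-response curves; runs were in duplicate, repeated ≥2 times.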

For another experiment, the target named is T2, F^2.66A PrRP receptor (Homo sapiens, UniProt P49683, F122A).
T2 sequence (P49683 1-370 F122A): T1 sequence (P49683 1-370) with F122A
Put plainly: IP accumulation assay, F^2.66A receptor mutant.

In the next experiment the target is T3, W^2.71A PrRP receptor (Homo sapiens, UniProt P49683, W127A).
T3 sequence (P49683 1-370 W127A): T1 sequence (P49683 1-370) with W127A
As to the kind of experiment: IP accumulation assay, W^2.71A receptor mutant. The gist of the method: as §1

The next experiment concerns the target T4, F^2.73A PrRP receptor (Homo sapiens, UniProt P49683, F129A).
T4 sequence (P49683 1-370 F129A): T1 sequence (P49683 1-370) with F129A
As to the kind of experiment: IP accumulation assay, F^2.73A receptor mutant.

For a further experiment, the target named is T5, Y^2.64A PrRP receptor (Homo sapiens, UniProt P49683, Y120A).
T5 sequence (P49683 1-370 Y120A): T1 sequence (P49683 1-370) with Y120A
As to the kind of experiment: IP accumulation assay, Y^2.64A receptor mutant. The method, boiled down:
as §1

For another experiment, the target named is T6, R^2.69A PrRP receptor (Homo sapiens, UniProt P49683, R125A).
T6 sequence (P49683 1-370 R125A): T1 sequence (P49683 1-370) with R125A
Put plainly: IP accumulation assay, R^2.69A receptor mutant.

The next experiment has as its target T7, E^2.67A PrRP receptor (Homo sapiens, UniProt P49683, E123A).
T7 sequence (P49683 1-370 E123A): T1 sequence (P49683 1-370) with E123A
Put plainly: IP accumulation assay, E^2.67A receptor mutant.

Regarding `CC[C@H](C)[C@H](NC(=O)CNC(=O)[C@H](CCCNC(=N)N)NC(=O)[C@H](CO)NC(=O)[C@H](C)NC(=O)[C@H](Cc1ccc(O)cc1)NC(=O)[C@H](Cc1c[nH]c2ccccc12)NC(=O)[C@H](C)NC(=O)[C@@H]1CCCN1C(=O)[C@H](CC(N)=O)NC(=O)[C@@H](NC(=O)[C@H](CC(=O)O)NC(=O)[C@@H]1CCCN1C(=O)[C@@H](N)[C@@H](C)O)[C@@H](C)CC)C(=O)N[C@@H](CCCNC(=N)N)C(=O)N1CCC[C@H]1C(=O)N[C@H](C(=O)NCC(=O)N[C@@H](CCCNC(=N)N)C(=O)N[C@@H](Cc1ccccc1)C(N)=O)C(C)C` [PrRP20] (H-TPDINPAWYASRGIRPVGRF-NH2), the EC50 – broadly, the concentration at which the effect is half-maximal – was 2.2 ± 0.3 nM on wt hPrRP receptor; 6.2 ± 3.3 nM on F^2.66A PrRP receptor; 593 ± 78 nM on W^2.71A PrRP receptor; 4.4 ± 2 nM at F^2.73A PrRP receptor; 50 ± 7.5 nM on Y^2.64A PrRP receptor; 4.2 ± 2.5 nM at R^2.69A PrRP receptor. Moreover, the EC50 on E^2.67A PrRP receptor is 7.2 ± 3.4 nM.
